What all share (conditions): Chlorocebus aethiops
The subject of assay [1] is COS-1. Description: Inhibitory activity against HIV Tat-regulated Transactivation in COS cells. The format is functional, cell-based. The procedure, abridged:
(§1)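 COS cells in IMDM with 10% FBS, penicillin, streptomycin and Fungizone, 37 °C, 5% CO2, seeded in triplicate at ca. 1.5×10^5 cells/well and grown 24 h to 50% confluence. Calcium phosphate cotransfection with CMV-driven tat plasmid (0.20 µg/well) and HIV LTR-SEAP plasmid (0.40 µg/well) for 18 h. Compound then added in medium with 0.30% DMSO final, for 48 h.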

The test system of assay [2] is COS-1. Description: Compound tested for inhibition of HIV Tat-regulated Transactivation in COS cells at a concentration of 100 uM. The format is functional. A digest of the protocol:
as §1

The subject of assay [3] is COS-1. Description: Compound tested for inhibition of HIV Tat-regulated Transactivation in COS cells at a concentration of 1 uM. The format is functional. The procedure, abridged:
as §1

The test system of assay [4] is COS-1. Description: Compound tested for inhibition of HIV Tat-regulated Transactivation in COS cells at a concentration of 30 uM. The format is functional. A digest of the protocol: as §1
In assay [5] the test system is COS-1. Description: Compound tested for inhibition of HIV Tat-regulated Transactivation in COS cells at a concentration of 10 uM. Type of assay: functional. A digest of the protocol:
as §1

In assay [6] the test system is COS-1. Description: Compound tested for inhibition of HIV Tat-regulated Transactivation in COS cells at a concentration of 60 uM. The format is functional. A digest of the protocol:
as §1

Assay [7] concerns COS-1. Description: Compound tested for inhibition of HIV Tat-regulated Transactivation in COS cells at a concentration of 3 uM. Type of assay: functional. The procedure, abridged: as §1
The subject of assay [8] is COS-1. Description: Compound tested for inhibition of HIV Tat-regulated Transactivation in COS cells at a concentration of 20 uM. Type of assay: functional. The procedure, abridged: as §1

What is called IC50 is the point on the concentration scale where inhibition reaches its midpoint. Low readings indicate greater potency, high ones weaker potency. The inhibition is the percentage by which the read-out fell short of the control. A low value points to a weak effect.

Molecules are shown by their SMILES.

`COc1ccc(C[C@@H](C)[C@@H](C)Cc2ccc(O)c(O)c2)cc1O`: inhibition with COS-1 [1] was half-maximal at 30.8 µM (IC50). Besides, in the assay with COS-1 [2], at 100 µM the inhibition was 91.3%. In addition, the inhibition at 1 µM with COS-1 [3] worked out at 5%. In addition, the inhibition at 30 µM with COS-1 [4] stood at 52%. The compound also gave an inhibition at 10 µM in the assay with COS-1 [5] of 5%. Besides, in the assay with COS-1 [6], at 60 µM the inhibition was 73.7%. Also, the inhibition at 3 µM in the assay on COS-1 [7] was 2.3%. The same compound showed an inhibition at 20 µM with COS-1 [8] of 27.5%.

In turn, `COc1ccc(C[C@H](C)[C@H](C)Cc2ccc(OC)c(OC)c2)cc1O` (racemic) returned an IC50 with COS-1 [1] of 14.3 µM. Moreover, the inhibition at 100 µM in the assay on COS-1 [2] stood at 88.3%. In addition, in the assay on COS-1 [3], the inhibition at 1 µM was found to be 16.5%. Moreover, in the assay with COS-1 [4], the inhibition at 30 µM turned out to be 66%. Also, testing at 10 µM in the assay with COS-1 [5] gave an inhibition of 41.7%. The compound also displayed an inhibition at 60 µM in the assay on COS-1 [6] of 78.3%. Also, the inhibition at 3 µM in the assay with COS-1 [7] was found to be 27%. The compound also showed an inhibition at 20 µM with COS-1 [8] of 52%.

The compound `COc1cc(C[C@@H](C)[C@@H](C)Cc2ccc(O)c(O)c2)ccc1O` (racemic) returned an IC50 with COS-1 [1] of 25 µM. In the assay on COS-1 [2], this compound showed an inhibition at 100 µM of 92.3%. This compound showed an inhibition at 1 µM in the assay on COS-1 [3] of 9%. In the assay with COS-1 [4], this compound had an inhibition at 30 µM of 56.3%. This compound had an inhibition at 10 µM with COS-1 [5] of 20.7%. This compound also came in with an inhibition at 60 µM with COS-1 [6] of 83.3%. For the same compound, 3 µM produced 7.3% inhibition in the assay on COS-1 [7]. The same compound showed an inhibition at 20 µM with COS-1 [8] of 38.5%.

For `COc1cc(C[C@H](C)[C@H](C)Cc2ccc(OC)c(OC)c2)ccc1O` (racemic), the IC50 with COS-1 [1] came out at 13.7 µM. This compound yielded an inhibition at 100 µM in the assay with COS-1 [2] of 87.7%. In the assay with COS-1 [3], this compound came in with an inhibition at 1 µM of 14.5%. The compound further gave an inhibition at 30 µM in the assay with COS-1 [4] of 65%. This compound also gave an inhibition at 10 µM in the assay on COS-1 [5] of 45%. Further, the inhibition at 60 µM in the assay with COS-1 [6] came out at 76.3%. Moreover, the inhibition at 3 µM in the assay on COS-1 [7] worked out at 26.7%. In the assay on COS-1 [8], this compound registered an inhibition at 20 µM of 50.5%.

In the assay with COS-1 [1], `COc1ccc(C[C@@H](C)[C@@H](C)Cc2ccc(O)c(O)c2)cc1OC` (racemic) showed an IC50 of 16.5 µM. For the same compound, the inhibition at 100 µM in the assay on COS-1 [2] worked out at 96%. The inhibition at 1 µM in the assay on COS-1 [3] turned out to be 12.5%. The inhibition at 30 µM with COS-1 [4] was 69.3%. This compound returned an inhibition at 10 µM with COS-1 [5] of 20%. The inhibition at 60 µM with COS-1 [6] amounted to 87.7%. Moreover, the inhibition at 3 µM with COS-1 [7] was found to be 14.3%. Further, the inhibition at 20 µM with COS-1 [8] came to 59%.

`COc1ccc(C[C@@H](C)[C@@H](C)Cc2ccc(OC)c(O)c2)cc1O` [DIMETHYLNORDIHYDROGUARIERATE ACID] came in with an IC50 with COS-1 [1] of 29.9 µM. This compound also came in with an inhibition at 100 µM with COS-1 [2] of 85.7%. Besides, the inhibition at 1 µM in the assay with COS-1 [3] was 9.5%. The compound further showed an inhibition at 30 µM in the assay with COS-1 [4] of 52%. Besides, in the assay with COS-1 [5], the inhibition at 10 µM was 19%. Also, at 60 µM the inhibition in the assay with COS-1 [6] was 70%. In the assay on COS-1 [7], this compound had an inhibition at 3 µM of 8.7%. For the same compound, in the assay with COS-1 [8], the inhibition at 20 µM came to 38%.

As to `COc1cc(C[C@@H](C)[C@@H](C)Cc2ccc(O)c(OC)c2)ccc1O` [MESODIHYDROGUAIARETIC ACID], the IC50 in the assay with COS-1 [1] came out at 39 µM. Moreover, in the assay on COS-1 [2], the inhibition at 100 µM is 73.7%. The compound also gave an inhibition at 1 µM in the assay with COS-1 [3] of 5.5%. For the same compound, the inhibition at 30 µM in the assay on COS-1 [4] came out at 43%. Besides, the inhibition at 10 µM in the assay with COS-1 [5] was found to be 22.3%. Besides, in the assay with COS-1 [6], the inhibition at 60 µM amounted to 63.7%. In the assay on COS-1 [7], this compound displayed an inhibition at 3 µM of 10.3%. Further, the inhibition at 20 µM with COS-1 [8] is 30.5%.

For `COc1ccc(C[C@@H](C)[C@@H](C)Cc2ccc(OC)c(OC)c2)cc1OC` [TERAMEPROCOL], the IC50 with COS-1 [1] amounted to 11.1 µM. In the assay on COS-1 [2], this compound showed an inhibition at 100 µM of 90.3%. For the same compound, the inhibition at 1 µM with COS-1 [3] worked out at 18.5%. In addition, 30 µM produced 70% inhibition with COS-1 [4]. Moreover, testing at 10 µM with COS-1 [5] gave an inhibition of 45%. Also, the inhibition at 60 µM in the assay on COS-1 [6] was determined as 78.7%. Further, the inhibition at 3 µM in the assay on COS-1 [7] was 25.3%. This compound registered an inhibition at 20 µM with COS-1 [8] of 61%.

The values above are taken from ChEMBL document CHEMBL1131048, “Antiviral activities of methylated nordihydroguaiaretic acids. 1. Synthesis, structure identification, and inhibition of tat-regulated HIV transactivation” (J Med Chem, 1998).
